Data: ChEMBL document CHEMBL3352597, “Heck products of parthenolide and melampomagnolide-B as anticancer modulators that modify cell cycle progression” (Eur J Med Chem, 2014)
Activity calls are given as the source filed them. The calls are words filed in the database; no cut-off is given here.

Legend:
Type in all cases: functional
CCRF-CEM = assay: Anticancer activity against human CCRF-CEM cells
Summary of the method: (§1)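 NCI 60 human cancer cell line panel, multiple-dose testing at five concentrations (10^-4, 10^-5, 10^-6, 10^-7 and 10^-8 M). Dose-response curves plot cytotoxic effect against log10 of drug concentration for each cell line. GI50 is the molar concentration giving 50% growth inhibition; LC50 is the concentration killing 50% of cells.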

HL-60(TB) = assay: Anticancer activity against human HL-60(TB) cells; summary of the method: as §1
K562 = assay: Anticancer activity against human K562 cells; summary of the method: as §1
[1] = Anticancer activity against human MOLT4 cells; summary of the method: as §1
[2] = Anticancer activity against human RPMI8226 cells; summary of the method: as §1
SR = assay: Anticancer activity against human SR cells
Summary of the method: (§2)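 NCI 60 human tumour cell line screen. A single-concentration pre-screen was run at 10^-5 M. Compounds selected from it were then tested at five concentrations, 10^-4 to 10^-8 M. Dose-response curves plotted cytotoxic effect against log10 of the drug concentration for each cell line. GI50 is the molar concentration giving 50% growth inhibition, and LC50 the concentration killing 50% of cells.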

A549 = assay: Anticancer activity against human A549 cells; summary of the method: as §1
HOP-62 = assay: Anticancer activity against human HOP62 cells; summary of the method: as §1
NCI-H226 = assay: Anticancer activity against human NCI-H226 cells; summary of the method: as §1
NCI-H23 = assay: Anticancer activity against human NCI-H23 cells; summary of the method: as §1
NCI-H322M = assay: Anticancer activity against human NCI-H322M cells after 48 hrs; summary of the method: as §1
NCI-H522 = assay: Anticancer activity against human NCI-H522 cells; summary of the method: as §1
[3] = Anticancer activity against human COLO205 cells; summary of the method: as §1
[4] = Anticancer activity against human HCC2998 cells; summary of the method: as §1
[5] = Anticancer activity against human HCT116 cells; summary of the method: as §1
[6] = Anticancer activity against human HCT15 cells; summary of the method: as §1
HT-29 = assay: Anticancer activity against human HT-29 cells; summary of the method: as §1
KM12 = assay: Anticancer activity against human KM12 cells; summary of the method: as §1
SW-620 = assay: Anticancer activity against human SW620 cells; summary of the method: as §2
SF-268 = assay: Anticancer activity against human SF268 cells; summary of the method: as §1
[7] = Anticancer activity against human SF295 cells; summary of the method: as §1
SNB-19 = assay: Anticancer activity against human SNB19 cells; summary of the method: as §1
SNB-75 = assay: Anticancer activity against human SNB75 cells; summary of the method: as §2
U-251 = assay: Anticancer activity against human U251 cells; summary of the method: as §2
[8] = Anticancer activity against human LOXIMVI cells; details: LOX IMVI; summary of the method: as §1
Malme-3M = assay: Anticancer activity against human MALME-3M cells; summary of the method: as §1
M14 = assay: Anticancer activity against human M14 cells; summary of the method: as §1
MDA-MB-435 = assay: Anticancer activity against human MDA-MB-435 cells; summary of the method: as §1
SK-MEL-2 = assay: Anticancer activity against human SK-MEL-2 cells; summary of the method: as §1
SK-MEL-28 = assay: Anticancer activity against human SK-MEL-28 cells; summary of the method: as §1
[9] = Anticancer activity against human UACC62 cells; summary of the method: as §2
IGROV-1 = assay: Anticancer activity against human IGROV1 cells; summary of the method: as §1
[10] = Anticancer activity against human OVCAR3 cells; summary of the method: as §1
[11] = Anticancer activity against human OVCAR4 cells; summary of the method: as §1
[12] = Anticancer activity against human OVCAR5 cells; summary of the method: as §1
[13] = Anticancer activity against human OVCAR8 cells; summary of the method: as §1
[14] = Anticancer activity against human NCI-ADR-RES cells; summary of the method: as §1
786-0 = assay: Anticancer activity against human 786-0 cells; summary of the method: as §1
A498 = assay: Anticancer activity against human A498 cells; summary of the method: as §1
ACHN = assay: Anticancer activity against human ACHN cells; summary of the method: as §1
CAKI-1 = assay: Anticancer activity against human CAKI-1 cells; summary of the method: as §1
[15] = Anticancer activity against human RXF393 cells; summary of the method: as §1
SN12C = assay: Anticancer activity against human SN12C cells; summary of the method: as §1
TK-10 = assay: Anticancer activity against human TK10 cells; summary of the method: as §2
[16] = Anticancer activity against human UO31 cells; summary of the method: as §2
[17] = Anticancer activity against human PC3 cells; summary of the method: as §1
DU-145 = assay: Anticancer activity against human DU145 cells after 48 hrs; details: DU-145, 48 h; summary of the method: as §1
MDA-MB-231 = assay: Anticancer activity against human MDA-MB-231 cells; summary of the method: as §1
[18] = Anticancer activity against human Hs 578T cells; summary of the method: as §1
[19] = Anticancer activity against human BT549 cells; summary of the method: as §1
T47D = assay: Anticancer activity against human T47D cells; summary of the method: as §2
MDA-MB-468 = assay: Anticancer activity against human MDA-MB-468 cells; summary of the method: as §1
[20] = read-out: LC50 (the source's name)

## C/C1=C\CC[C@@]2(C)O[C@@H]2[C@H]2OC(=O)/C(=C/c3ccsc3)[C@@H]2CC1
CCRF-CEM
  GI50: 19.1 µM
CCRF-CEM; [20]
  CC50: > 100 µM
HL-60(TB)
  GI50: 21.7 µM
HL-60(TB); [20]
  CC50: 99.9 µM
K562
  GI50: 25.2 µM
K562; [20]
  CC50: > 100 µM
[1]; MOLT-4
  GI50: 25.7 µM
[1]; MOLT-4, read-out: LC50 (the source's name)
  CC50: > 100 µM
[2]; RPMI-8226
  GI50: 19.7 µM
[2]; RPMI-8226, read-out: LC50 (the source's name)
  CC50: > 100 µM
SR
  GI50: 20.7 µM
SR; [20]
  CC50: > 100 µM
A549
  GI50: 29.8 µM
A549; [20]
  CC50: > 100 µM
HOP-62
  GI50: 35.8 µM
HOP-62; [20]
  CC50: > 100 µM
NCI-H226
  GI50: 30.2 µM
NCI-H226; [20]
  CC50: > 100 µM
NCI-H23
  GI50: 23 µM
NCI-H23; [20]
  CC50: > 100 µM
NCI-H322M
  GI50: 44.7 µM
NCI-H322M; [20]
  CC50: > 100 µM
NCI-H522
  GI50: 5.44 µM
NCI-H522; [20]
  CC50: 59.7 µM
[3]; COLO 205
  GI50: 22.6 µM
[3]; COLO 205, read-out: LC50 (the source's name)
  CC50: 90.9 µM
[4]; HCC 2998
  GI50: 33.8 µM
[4]; HCC 2998, read-out: LC50 (the source's name)
  CC50: > 100 µM
[5]; HCT-116
  GI50: 28.3 µM
[5]; HCT-116, read-out: LC50 (the source's name)
  CC50: > 100 µM
[6]; HCT-15
  GI50: 22.6 µM
[6]; HCT-15, read-out: LC50 (the source's name)
  CC50: > 100 µM
HT-29
  GI50: 27 µM
HT-29; [20]
  CC50: > 100 µM
KM12
  GI50: 20.4 µM
KM12; [20]
  CC50: 86.7 µM
SW-620
  GI50: 22.9 µM
SW-620; [20]
  CC50: > 100 µM
SF-268
  GI50: 21.3 µM
SF-268; [20]
  CC50: > 100 µM
[7]; SF-295
  GI50: 28.5 µM
[7]; SF-295, read-out: LC50 (the source's name)
  CC50: > 100 µM
SNB-19
  GI50: 47.6 µM
SNB-19; [20]
  CC50: > 100 µM
SNB-75
  GI50: 21.5 µM
SNB-75; [20]
  CC50: > 100 µM
U-251
  GI50: 21.7 µM
U-251; [20]
  CC50: > 100 µM
[8]
  GI50: 18 µM
[8]; [20]
  CC50: 71.2 µM
Malme-3M
  GI50: 22.5 µM
Malme-3M; [20]
  CC50: > 100 µM
M14
  GI50: 20.5 µM
M14; [20]
  CC50: > 100 µM
MDA-MB-435
  GI50: 18.3 µM
MDA-MB-435; [20]
  CC50: > 100 µM
SK-MEL-2
  GI50: inactive
  LC50: inactive
SK-MEL-28
  GI50: 29.4 µM
SK-MEL-28; [20]
  CC50: > 100 µM
[9]; UACC-62
  GI50: 13.8 µM
[9]; UACC-62, read-out: LC50 (the source's name)
  CC50: 76.6 µM
IGROV-1
  GI50: 27.9 µM
IGROV-1; [20]
  CC50: > 100 µM
[10]; OVCAR-3
  GI50: 20.5 µM
[10]; OVCAR-3, read-out: LC50 (the source's name)
  CC50: > 100 µM
[11]; OVCAR-4
  GI50: 24.3 µM
[11]; OVCAR-4, read-out: LC50 (the source's name)
  CC50: > 100 µM
[12]; OVCAR-5
  GI50: 48.1 µM
[12]; OVCAR-5, read-out: LC50 (the source's name)
  CC50: > 100 µM
[13]; OVCAR-8
  GI50: 26.9 µM
[13]; OVCAR-8, read-out: LC50 (the source's name)
  CC50: > 100 µM
[14]
  GI50: 23.6 µM
[14]; [20]
  CC50: > 100 µM
786-0
  GI50: 35.7 µM
786-0; [20]
  CC50: > 100 µM
A498
  GI50: 17.5 µM
A498; [20]
  CC50: > 100 µM
ACHN
  GI50: 32.8 µM
ACHN; [20]
  CC50: > 100 µM
CAKI-1
  GI50: 30.9 µM
CAKI-1; [20]
  CC50: > 100 µM
[15]; RXF 393
  GI50: 18.1 µM
[15]; RXF 393, read-out: LC50 (the source's name)
  CC50: > 100 µM
SN12C
  GI50: 25.8 µM
SN12C; [20]
  CC50: > 100 µM
TK-10
  GI50: 34.7 µM
TK-10; [20]
  CC50: > 100 µM
[16]; UO-31
  GI50: 27.3 µM
[16]; UO-31, read-out: LC50 (the source's name)
  CC50: > 100 µM
[17]; PC-3
  GI50: 22.7 µM
[17]; PC-3, read-out: LC50 (the source's name)
  CC50: > 100 µM
DU-145
  GI50: 25.7 µM
DU-145; [20]
  CC50: > 100 µM
MDA-MB-231
  GI50: 16 µM
  LC50 (concentration killing 50% of cells): 81.8 µM
[18]
  GI50: 21.5 µM
[18]; [20]
  CC50: > 100 µM
[19]; BT-549
  GI50: 20.1 µM
[19]; BT-549, read-out: LC50 (the source's name)
  CC50: 88.2 µM
T47D
  GI50: 29.5 µM
T47D; [20]
  CC50: > 100 µM
MDA-MB-468
  GI50: 17.7 µM
  LC50 (concentration killing 50% of cells): > 100 µM
